Data as given in ChEMBL document CHEMBL1134509, “Transformation of a kappa-opioid receptor antagonist to a kappa-agonist by transfer of a guanidinium group from the 5'- to 6'-position of naltrindole” (J Med Chem, 2001).

Legend:
[1] = target: Delta-type opioid receptor (Mus musculus) (UniProt P32300); assay: Opioid antagonist potency, determined in mouse vas deferens (MVD) preparation, using DADLE (delta-opioid) as agonist, expressed as IC50 ratio; format: functional
Method in brief: (§1)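 Electrically stimulated mouse vas deferens. Antagonist, normally 100 nM, preincubated 15 min before concentration-response curves to δ agonist DADLE, obtained with and without antagonist in the same preparation. IC50 ratio from the curves; Ke = [antagonist]/(IC50 ratio − 1), not computed when ratio <1. Mean ± SEM.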

Mu-type opioid receptor = Mu-type opioid receptor (Rattus norvegicus, UniProt P33535); assay: Binding affinity towards rat mu-opioid receptor was determined using [3H]diprenorphine as radioligand
Method in brief: (§2)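 Run in 25 mM HEPES pH 7.4 for 90 min at room temperature, filtered and scintillation counted. Nonspecific binding defined with 10 µM naltrexone. Ki from IC50 by Cheng-Prusoff, mean ± SE of three experiments in duplicate.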

[2] = target: Mu-type opioid receptor (Cavia porcellus) (UniProt P97266); assay: Opioid antagonist potency, determined in guinea pig ileum (GPI) preparation, using morphine (mu-opioid) as agonist, expressed as IC50 ratio; format: functional, tissue-based
Method in brief: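 Morphine concentration-response curves in electrically stimulated guinea pig ileal longitudinal muscle, run with and without antagonist (100 nM unless noted, 15 min preincubation) in the same preparation. Result expressed as the IC50 ratio of agonist with versus without antagonist.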

[3] = target: Kappa-type opioid receptor (Cavia porcellus) (UniProt P41144); assay: Opioid antagonist potency towards opioid receptor kappa 1 determined in guinea pig ileum preparation; format: functional, tissue-based
Method in brief: (§3)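 Electrically stimulated guinea pig ileal longitudinal muscle. Antagonist at 100 nM unless noted (some at 20 nM) was preincubated 15 min, then concentration-response curves to κ agonist ethylketazocine or µ agonist morphine were run with and without antagonist in the same tissue. IC50 ratio taken from the curves; Ke = [antagonist]/(IC50 ratio − 1). Mean ± SEM, n in parentheses.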

[4] = target: Kappa-type opioid receptor (Cavia porcellus) (UniProt P41144); assay: Opioid antagonist potency, determined in the guinea pig ileum (GPI) preparation, by employing EK (kappa-opioid) as agonist, expressed as IC50 ratio; format: functional, tissue-based; method in brief: as §3
[5] = target: Delta-type opioid receptor (Mus musculus) (UniProt P32300); assay: Opioid antagonist potency, determined in mouse vas deferens (MVD) preparation, using DADLE (delta-opioid) as agonist (Ke=antagonist/IC50 ratio -1); format: functional; method in brief: as §1
[6] = target: T1, Kappa-type opioid receptor (Rattus norvegicus, UniProt P34975); assay: Binding affinity towards rat opioid receptor kappa 1 was determined using [3H]diprenorphine radioligand; method in brief: as §2
[7] = target: Delta-type opioid receptor (Mus musculus, UniProt P32300); assay: Binding affinity towards mouse delta-opioid receptor was determined using [3H]diprenorphine as radioligand; method in brief: as §2
[8] = target: Kappa-type opioid receptor (Cavia porcellus) (UniProt P41144); settings: Ileum, 20 nM
[9] = target: T1, Kappa-type opioid receptor; assay: Effect on binding to wild-type opioid receptor kappa 1 using [3H]diprenorphine in transiently expressed […] HEK293 cells; format: cell-based; method in brief: as §2
[10] = target: Mu-type opioid receptor (Cavia porcellus) (UniProt P97266); assay: Opioid antagonist potency, determined in guinea pig ileum (GPI) preparation, using morphine (mu-opioid) as agonist (Ke=antagonist/IC50 ratio -1); format: functional, tissue-based; method in brief: as §3
[11] = target: Kappa-type opioid receptor (Rattus norvegicus, UniProt P34975, E297A); assay: Effect on binding to kappa(Glu297Ala) opioid receptor, using [3H]diprenorphine in transiently expressed […] HEK293 cells; format: cell-based
Method in brief: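 Rat κ receptor carrying the Glu297Ala mutation, subcloned in pcDNA3, was transiently expressed in HEK-293 cells by calcium phosphate transfection. Ki was derived by Cheng-Prusoff.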

[12] = target: Mu-type opioid receptor (Cavia porcellus) (UniProt P97266); settings: Ileum, 20 nM

Sequence of Delta-type opioid receptor (Mus musculus) (P32300 whole entry): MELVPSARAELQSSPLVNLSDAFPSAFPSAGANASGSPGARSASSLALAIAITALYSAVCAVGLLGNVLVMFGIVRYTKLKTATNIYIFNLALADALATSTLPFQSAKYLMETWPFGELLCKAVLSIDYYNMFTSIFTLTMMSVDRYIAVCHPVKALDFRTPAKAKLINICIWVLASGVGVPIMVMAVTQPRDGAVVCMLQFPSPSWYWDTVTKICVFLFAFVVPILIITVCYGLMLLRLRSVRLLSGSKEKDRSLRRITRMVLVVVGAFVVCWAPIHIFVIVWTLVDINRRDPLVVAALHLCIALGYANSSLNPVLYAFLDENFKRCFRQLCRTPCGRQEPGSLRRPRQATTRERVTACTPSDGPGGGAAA
Sequence of Mu-type opioid receptor (Cavia porcellus) (P97266 whole entry): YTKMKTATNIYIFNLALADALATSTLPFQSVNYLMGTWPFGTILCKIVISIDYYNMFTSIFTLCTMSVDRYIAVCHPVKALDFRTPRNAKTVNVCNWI
T1 sequence (P34975 whole entry): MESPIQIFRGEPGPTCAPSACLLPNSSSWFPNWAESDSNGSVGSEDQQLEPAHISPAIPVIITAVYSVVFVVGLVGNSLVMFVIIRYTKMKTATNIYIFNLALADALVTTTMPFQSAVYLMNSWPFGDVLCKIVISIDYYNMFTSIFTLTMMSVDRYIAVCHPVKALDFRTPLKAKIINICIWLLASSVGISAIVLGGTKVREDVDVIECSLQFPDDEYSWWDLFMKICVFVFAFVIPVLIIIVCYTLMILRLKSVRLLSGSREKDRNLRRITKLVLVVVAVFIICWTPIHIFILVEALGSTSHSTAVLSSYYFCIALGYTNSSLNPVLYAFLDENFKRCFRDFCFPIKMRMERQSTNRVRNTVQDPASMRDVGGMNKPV
Sequence of Kappa-type opioid receptor (Cavia porcellus) (P41144 whole entry): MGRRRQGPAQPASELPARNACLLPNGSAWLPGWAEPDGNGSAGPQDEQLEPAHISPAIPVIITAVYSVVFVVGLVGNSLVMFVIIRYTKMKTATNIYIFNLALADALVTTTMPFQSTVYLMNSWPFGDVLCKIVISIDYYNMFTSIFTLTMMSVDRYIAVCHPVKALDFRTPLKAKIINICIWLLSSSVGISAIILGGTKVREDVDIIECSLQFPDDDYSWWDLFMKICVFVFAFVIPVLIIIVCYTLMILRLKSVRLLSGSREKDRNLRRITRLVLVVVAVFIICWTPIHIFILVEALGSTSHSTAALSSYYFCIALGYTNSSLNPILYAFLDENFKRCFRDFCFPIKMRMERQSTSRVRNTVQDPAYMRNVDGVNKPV
Sequence of Kappa-type opioid receptor (Rattus norvegicus, UniProt P34975, E297A) (P34975 whole entry E297A): as the sequence (P34975 whole entry) above, with E297A counted along it
Sequence of Delta-type opioid receptor (P32300 whole entry): as the sequence (P32300 whole entry) above
Sequence of Mu-type opioid receptor (P33535 whole entry): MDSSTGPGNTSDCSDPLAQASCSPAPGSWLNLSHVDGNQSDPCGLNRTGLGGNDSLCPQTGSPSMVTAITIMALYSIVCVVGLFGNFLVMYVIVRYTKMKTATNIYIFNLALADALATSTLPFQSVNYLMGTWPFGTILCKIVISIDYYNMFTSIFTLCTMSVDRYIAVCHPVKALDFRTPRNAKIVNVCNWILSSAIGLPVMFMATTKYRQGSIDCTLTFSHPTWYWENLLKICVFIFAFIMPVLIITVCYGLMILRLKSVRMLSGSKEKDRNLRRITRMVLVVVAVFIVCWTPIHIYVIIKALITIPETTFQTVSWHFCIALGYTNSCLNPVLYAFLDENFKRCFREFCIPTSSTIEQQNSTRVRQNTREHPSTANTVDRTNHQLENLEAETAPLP

N=C(N)Nc1cccc2[nH]c3c(c12)C[C@@]1(O)[C@H]2Cc4ccc(O)c5c4[C@@]1(CCN2CC1CC1)[C@H]3O5 showed an IC50 ratio [1] of 1.4, a Ki (Mu-type opioid receptor) greater than 1 µM and an IC50 ratio [2] of 0.34. It also gave a Ke [3] of 80 nM, an IC50 ratio [4] of 2.3 and a Ke [5] of 263 nM. The Ki [6] was greater than 1 µM and the Ki [7] was greater than 1 µM.

N=C(N)Nc1ccc2[nH]c3c(c2c1)C[C@@]1(O)[C@H]2Cc4ccc(O)c5c4[C@@]1(CCN2CC1CC1)[C@H]3O5 [GUANIDINONALTRINDOLE] gave a Ke [3] of 0.16 nM, an IC50 ratio [8] of 139 and a Ki [9] of 0.00021 µM.

N=C(N)Nc1cccc2c3c([nH]c12)[C@@H]1Oc2c(O)ccc4c2[C@@]12CCN(CC1CC1)[C@H](C4)[C@]2(O)C3 was tested, and the IC50 ratio [1] was 105, the IC50 ratio [2] was 1.4 and the Ke [3] was 100 nM. The IC50 ratio [4] was 2, the Ke [5] was 0.96 nM and the Ke [10] was 238 nM. The Ki [11] was 0.0473 µM and the Ki [9] was 0.0327 µM.

For N=C(N)Nc1ccc2c3c([nH]c2c1)[C@@H]1Oc2c(O)ccc4c2[C@@]12CCN(CC1CC1)[C@H](C4)[C@]2(O)C3, the IC50 ratio [1] was 0.2, the Ki [11] was 0.0123 µM and the Ki [9] was 0.00113 µM.

With Oc1ccc2c3c1O[C@H]1c4[nH]c5c(c4C[C@@]4(O)[C@@H](C2)N(CC2CC2)CC[C@]314)C[C@@]1(O)[C@H]2Cc3ccc(O)c4c3[C@@]1(CCN2CC1CC1)[C@H]5O4 the IC50 ratio [1] was 10.4, the IC50 ratio [12] was 2.6 and the IC50 ratio [8] was 49.8.
